Data published in ChEMBL document CHEMBL1148782, “Inhibitors of tumor progression loci-2 (Tpl2) kinase and tumor necrosis factor alpha (TNF-alpha) production: selectivity and in vivo antiinflammatory activity of novel 8-substituted-4-anilino-6-aminoquinoline-3-carbonitriles” (J Med Chem, 2007).
pIC50: −log10 of the molar value. ≈ marks a conversion by molar mass, not a printed value.

What was measured:
Monocyte = assay: Inhibition of LPS-stimulated TNFalpha production in monocytes; type: functional, Homo sapiens
Blood = assay: Inhibition of LPS-stimulated TNFalpha production in human blood; type: functional
Rattus norvegicus [1] = assay: Inhibition of TNFalpha production in Sprague-Dawley rat at 10 mg/kg, po administered 1 hr prior to LPS challenge after 1.5 hrs; type: functional
[2] = target: Epidermal growth factor receptor (Homo sapiens, UniProt P00533)
Epidermal growth factor receptor, sequence (P00533 whole entry): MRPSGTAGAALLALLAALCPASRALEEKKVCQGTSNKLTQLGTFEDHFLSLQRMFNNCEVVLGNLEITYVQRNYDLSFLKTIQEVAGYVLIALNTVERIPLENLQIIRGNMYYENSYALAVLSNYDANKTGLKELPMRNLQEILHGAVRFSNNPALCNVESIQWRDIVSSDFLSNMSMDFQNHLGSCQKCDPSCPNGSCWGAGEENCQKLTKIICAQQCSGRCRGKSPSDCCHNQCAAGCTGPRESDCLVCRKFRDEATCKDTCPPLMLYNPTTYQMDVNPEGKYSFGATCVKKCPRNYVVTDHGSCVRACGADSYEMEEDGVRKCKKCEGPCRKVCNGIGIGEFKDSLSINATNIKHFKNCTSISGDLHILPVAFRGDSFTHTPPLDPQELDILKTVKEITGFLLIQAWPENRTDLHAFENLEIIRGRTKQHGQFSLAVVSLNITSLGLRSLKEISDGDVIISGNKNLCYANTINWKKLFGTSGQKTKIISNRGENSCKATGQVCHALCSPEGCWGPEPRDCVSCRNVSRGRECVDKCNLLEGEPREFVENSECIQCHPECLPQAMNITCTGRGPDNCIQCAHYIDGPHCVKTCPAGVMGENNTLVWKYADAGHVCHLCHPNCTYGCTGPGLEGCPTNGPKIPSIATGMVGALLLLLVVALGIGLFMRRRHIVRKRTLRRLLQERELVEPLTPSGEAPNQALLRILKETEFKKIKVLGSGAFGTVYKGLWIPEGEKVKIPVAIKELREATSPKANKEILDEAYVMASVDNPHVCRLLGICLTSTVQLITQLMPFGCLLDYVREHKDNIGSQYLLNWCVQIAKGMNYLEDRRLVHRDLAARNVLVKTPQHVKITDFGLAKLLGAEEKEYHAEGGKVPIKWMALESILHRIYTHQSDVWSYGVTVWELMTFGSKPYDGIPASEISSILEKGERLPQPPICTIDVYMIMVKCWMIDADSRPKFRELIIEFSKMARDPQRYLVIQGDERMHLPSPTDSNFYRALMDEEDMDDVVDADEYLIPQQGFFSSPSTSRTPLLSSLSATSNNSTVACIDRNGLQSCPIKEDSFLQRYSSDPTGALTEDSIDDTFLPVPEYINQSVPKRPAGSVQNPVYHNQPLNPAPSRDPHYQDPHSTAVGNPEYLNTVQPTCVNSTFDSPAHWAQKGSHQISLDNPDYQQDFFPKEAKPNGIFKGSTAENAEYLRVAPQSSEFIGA

[3] = target: Mitogen-activated protein kinase kinase kinase 8 (Homo sapiens, UniProt P41279); assay: Inhibition of Tpl2 by ELISA
Mitogen-activated protein kinase kinase kinase 8, sequence (P41279 whole entry): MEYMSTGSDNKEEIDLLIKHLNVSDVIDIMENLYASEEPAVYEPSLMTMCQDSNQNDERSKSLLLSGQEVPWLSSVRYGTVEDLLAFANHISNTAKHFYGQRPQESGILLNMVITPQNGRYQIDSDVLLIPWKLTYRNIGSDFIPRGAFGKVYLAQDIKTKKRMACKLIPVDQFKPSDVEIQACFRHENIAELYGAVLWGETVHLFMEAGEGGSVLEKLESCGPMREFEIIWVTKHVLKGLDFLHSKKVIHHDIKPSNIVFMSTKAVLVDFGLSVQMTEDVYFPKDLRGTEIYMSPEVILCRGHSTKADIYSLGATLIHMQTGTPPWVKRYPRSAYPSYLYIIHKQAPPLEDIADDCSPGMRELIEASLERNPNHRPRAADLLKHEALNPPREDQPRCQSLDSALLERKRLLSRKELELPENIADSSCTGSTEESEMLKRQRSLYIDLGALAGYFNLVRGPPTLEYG

physchem = settings: buffer, pH 7.4
[4] = Plasma clearance in Sprague-Dawley rat at 5 mg/kg, iv; type: ADME, organism-based; design: dose 5 mg/kg, route intravenous
In short: (§1)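 Female Sprague-Dawley rats were dosed by the iv or oral route. Parameters are reported as means of individual-animal pharmacokinetic values.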

[5] = Volume of distribution at steady state in Sprague-Dawley rat at 5 mg/kg, iv; type: ADME, organism-based; design: dose 5 mg/kg, route intravenous; settings: in vivo, read-out: Vss; in short: as §1
[6] = Half life in Sprague-Dawley rat at 5 mg/kg, iv; type: ADME, organism-based; design: dose 5 mg/kg, route intravenous; settings: in vivo; in short: as §1
Rattus norvegicus [7] = assay: AUC (0 to infinity) in Sprague-Dawley rat at 25 mg/kg, po; type: ADME, organism-based, Plasma; design: dose 25 mg/kg, route oral; settings: in vivo; in short: as §1
[8] = Half life in Sprague-Dawley rat at 25 mg/kg, po; type: ADME, organism-based; design: dose 25 mg/kg, route oral; settings: in vivo; in short: as §1
[9] = target: Ribosomal protein S6 kinase beta-1 (Homo sapiens, UniProt P23443); assay: Inhibition of S6K
Ribosomal protein S6 kinase beta-1, sequence (P23443 whole entry): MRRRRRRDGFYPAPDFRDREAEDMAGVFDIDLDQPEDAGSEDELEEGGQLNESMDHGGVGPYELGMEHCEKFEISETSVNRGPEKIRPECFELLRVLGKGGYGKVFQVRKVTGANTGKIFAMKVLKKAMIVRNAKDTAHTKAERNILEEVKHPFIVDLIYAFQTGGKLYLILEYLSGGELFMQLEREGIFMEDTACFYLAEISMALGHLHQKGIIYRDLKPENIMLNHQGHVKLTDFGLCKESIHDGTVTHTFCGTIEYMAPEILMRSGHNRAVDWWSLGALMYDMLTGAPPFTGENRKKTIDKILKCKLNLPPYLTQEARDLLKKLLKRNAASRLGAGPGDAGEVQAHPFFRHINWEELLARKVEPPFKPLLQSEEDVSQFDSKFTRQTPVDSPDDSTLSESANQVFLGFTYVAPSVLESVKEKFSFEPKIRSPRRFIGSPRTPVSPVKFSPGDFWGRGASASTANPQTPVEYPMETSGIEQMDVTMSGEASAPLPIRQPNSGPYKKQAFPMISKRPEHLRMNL

[10] = Bioavailability in Sprague-Dawley rat at 25 mg/kg, po; type: ADME, organism-based; settings: in vivo; in short: as §1
[11] = target: Protein kinase C alpha type (Homo sapiens, UniProt P17252); assay: Inhibition of PKCalpha
[12] = Permeability at pH 7.4 by PAMPA method; type: ADME; settings: read-out: permeability
In short: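 Passive permeability was measured by high-resolution PAMPA at pH 7.4.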

[13] = target: cAMP-dependent protein kinase (PKA) (Homo sapiens, UniProt P22694+P17612+P22612); assay: Inhibition of PKA; type: protein assay

Row | SMILES | pIC50 [2] | Inhibitory concentration (Monocyte) | Activity (Blood) | also measured
1 | CC(C)c1[nH]cnc1CNc1cc(Br)c2ncc(C#N)c(Nc3ccc(F)c(Cl)c3)c2c1 |  | 2200 nM | >20 µM | 
2 | CC#CCOc1ccc(S(=O)(=O)N2CCSC(C)(C)[C@@H]2C(=O)NO)cc1 |  |  |  | inhibition in vivo at 10 mg/kg (Rattus norvegicus [1]): 85%
3 | CS(=O)(=O)CCn1cnc(CNc2cc(Br)c3ncc(C#N)c(Nc4ccc(F)c(Cl)c4)c3c2)c1 |  | 1000 nM | >20 µM | 
4 | N#Cc1cnc2c(Br)cc(NC(=O)Cc3cnc[nH]3)cc2c1Nc1ccc(F)c(Cl)c1 |  |  |  | pIC50 [3]: < 5.30
5 | COC(=O)c1[nH]cnc1CNc1cc(Br)c2ncc(C#N)c(Nc3ccc(F)c(Cl)c3)c2c1 |  | 2000 nM | >20 µM | 
6 | N#Cc1cnc2c(Br)cc(NCc3cn(CCN4CCOCC4)cn3)cc2c1Nc1ccc(F)c(Cl)c1 |  | 430 nM | 8.95 µM | solubility (physchem): 69 µg/mL (≈ 118 µM)
7 | N#Cc1cnc2c(OCC(O)CO)cc(NCc3cnc[nH]3)cc2c1Nc1ccc(F)c(Cl)c1 (stereo not drawn) |  |  |  | pIC50 [3]: 6.08
8 | N#Cc1cnc2c(Br)cc(NCc3cn[nH]n3)cc2c1Nc1ccc(F)c(Cl)c1 |  | 74 nM | 3.5 µM | solubility (physchem): < 10 µg/mL; clearance [4]: 29 mL/min/kg; Vd [5]: 2.7 L/kg; half-life [6]: 3.2 h; AUC/dose (Rattus norvegicus [7]): < 10 ng·kg·h/mg/mL; half-life [8]: 3.9 h; pIC50 [9]: < 4.00; bioavailability [10]: 2%; pIC50 [11]: < 4.00; Papp [12]: < 5 ×10⁻⁶ cm/s; IC50 [13]: > 100 µM
9 | CN(C)C(=O)c1cc(NCc2c[nH]cn2)cc2c(Nc3ccc(F)c(Cl)c3)c(C#N)cnc12 | < 4.70 | >1000 nM | >10 µM | 
10 | CN(C)CCCc1[nH]cnc1CNc1cc(Cl)c2ncc(C#N)c(Nc3ccc(F)c(Cl)c3)c2c1 |  |  | 15.2 µM | 
11 | CC(C)c1[nH]cnc1CNc1cc(Cl)c2ncc(C#N)c(Nc3ccc(F)c(Cl)c3)c2c1 |  |  | 5.8 µM | 

More lines, main results first:

Row | pIC50 [2] | SMILES | Inhibitory concentration (Monocyte) | Activity (Blood) | also measured
12 | < 5.30 | N#Cc1cnc2c(Cl)cc(NCc3cccnc3)cc2c1Nc1ccc(F)c(Cl)c1 | >1000 nM | 20 µM | 
13 | 5.30 | C[S+]([O-])c1cc(NCc2c[nH]cn2)cc2c(Nc3ccc(F)c(Cl)c3)c(C#N)cnc12 (stereo not drawn) | 2130 nM | 13.3 µM | 
14 | 5.68 | COc1cc(NCc2c[nH]cn2)cc2c(Nc3ccc(F)c(Cl)c3)c(C#N)cnc12 | 3000 nM | >10 µM | pIC50 [3]: 6.89
15 | 6.81 | CC(=O)c1cc(NCc2c[nH]cn2)cc2c(Nc3ccc(F)c(Cl)c3)c(C#N)cnc12 | 580 nM | >10 µM | 
